# Laboratory results as given in article PMC2767179 (Bioorganic & medicinal chemistry letters, 2009).
# What was measured:
# [1] = test system: Jun-induced oncogenic transformation in CEF; assay type: cell-based, chicken; settings: CEF infected with avian sarcoma virus 17
# [2] = test system: Myc-induced oncogenic transformation in chicken embryo fibroblasts (CEF); assay type: cell-based; settings: for IC95, inhibition of foci formation: Myc-induced foci in CEF; for inhibition of foci formation: at 20 μM; for inhibition of foci formation / EOT (efficiency of transformation, no inhibition = 1): Myc-induced, CEF; for EOT (efficiency of transformation, no inhibition = 1): tested at 20 μM
# How it was run: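 Chicken embryo fibroblasts infected with the RCAS viral vector expressing transforming chicken cellular Myc. Test compound added at 20 μM. Cultures maintained for three weeks, then foci in each well counted manually by eye. Result expressed as efficiency of transformation (EOT), with no inhibition = 1. Active candidates re-tested in iterative rounds.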
# [3] = test system: Src-induced oncogenic transformation in CEF; assay type: cell-based, chicken; settings: CEF infected with Prague strain of Rous sarcoma virus
# Myc/Max dimerization = test: FRET assay for inhibition of Myc-Max dimerization; assay type: binding
# CEF = test: Intrinsic cytotoxic activity for CEF; assay type: cell-based, chicken
Structure (SMILES),inhibitory activity for foci formation induced by Jun [1],"IC95, inhibition of foci formation [2] [µM]",inhibition of foci formation [2],"EOT (efficiency of transformation, no inhibition = 1) [2]",inhibitory activity for foci formation induced by Src [3],inhibition of Myc/Max dimerization (Myc/Max dimerization),intrinsic cytotoxic activity for CEF (CEF)
"Cc1cc(C)c(S(=O)(=O)N[C@@H](CNC(=O)[C@@H]2CN(C(=O)CC3CCN(C(=O)OC(C)(C)C)CC3)C[C@H]2C(=O)O)C(=O)OC(C)(C)C)c(C)c1 [compound 3, mycmycin-1]",failed to exhibit inhibitory activity,20,complete inhibition of foci formation,0.05,failed to exhibit inhibitory activity,most effective inhibition,neither possess an intrinsic cytotoxic acitivity
"CNC(=O)[C@@H]1CN(C(=O)CCCCCNC(=O)OC(C)(C)C)C[C@H]1C(=O)NC[C@H](NS(=O)(=O)c1cc(Cl)sc1Cl)C(=O)OC(C)(C)C [compound 4, mycmycin-2]",failed to exhibit inhibitory activity,20,complete inhibition of foci formation,0.05,failed to exhibit inhibitory activity,less effective inhibition,neither possess an intrinsic cytotoxic acitivity
